# Measurements: paper PMC4065498 (Chemical research in toxicology, 2010)
# Several values for one entry are separate records, joined by “and”; a condition that tells them apart may be missing. Equal entries are not always repeated. Entries after “also recorded” stand apart in the source; their conditions may differ.
# Legend:
# recombinant human CES1 [1] = target: T1, recombinant human CES1 (Homo sapiens, UniProt P23141); test: Hydrolysis of 2AG and PG-Gs by recombinant CES1; type: biochemical; conditions: human CES1; average ± SE of 2-4 independent experiments
# T1 sequence (P23141 18-567): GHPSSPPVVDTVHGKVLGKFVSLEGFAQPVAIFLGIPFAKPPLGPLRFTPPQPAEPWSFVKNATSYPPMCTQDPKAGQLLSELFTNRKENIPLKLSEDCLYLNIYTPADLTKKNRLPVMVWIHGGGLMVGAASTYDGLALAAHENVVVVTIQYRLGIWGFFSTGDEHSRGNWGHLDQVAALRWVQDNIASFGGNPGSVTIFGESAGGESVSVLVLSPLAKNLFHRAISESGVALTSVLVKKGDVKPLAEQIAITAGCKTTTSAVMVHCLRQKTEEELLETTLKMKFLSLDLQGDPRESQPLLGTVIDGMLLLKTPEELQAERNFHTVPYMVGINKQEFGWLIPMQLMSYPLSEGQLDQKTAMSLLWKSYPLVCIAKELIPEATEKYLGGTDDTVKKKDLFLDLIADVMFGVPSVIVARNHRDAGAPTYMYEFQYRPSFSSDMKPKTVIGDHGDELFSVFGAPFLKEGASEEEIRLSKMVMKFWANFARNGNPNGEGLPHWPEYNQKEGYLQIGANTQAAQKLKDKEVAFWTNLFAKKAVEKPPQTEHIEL
# recombinant human CES2 = target: T2, recombinant human CES2 (Homo sapiens, UniProt O00748); test: Hydrolysis of 2AG and PG-Gs by recombinant CES2; type: biochemical; conditions: for kcat / Km: human CES2, average ± SE of 2-4 independent experiments
# T2 sequence (O00748 27-559): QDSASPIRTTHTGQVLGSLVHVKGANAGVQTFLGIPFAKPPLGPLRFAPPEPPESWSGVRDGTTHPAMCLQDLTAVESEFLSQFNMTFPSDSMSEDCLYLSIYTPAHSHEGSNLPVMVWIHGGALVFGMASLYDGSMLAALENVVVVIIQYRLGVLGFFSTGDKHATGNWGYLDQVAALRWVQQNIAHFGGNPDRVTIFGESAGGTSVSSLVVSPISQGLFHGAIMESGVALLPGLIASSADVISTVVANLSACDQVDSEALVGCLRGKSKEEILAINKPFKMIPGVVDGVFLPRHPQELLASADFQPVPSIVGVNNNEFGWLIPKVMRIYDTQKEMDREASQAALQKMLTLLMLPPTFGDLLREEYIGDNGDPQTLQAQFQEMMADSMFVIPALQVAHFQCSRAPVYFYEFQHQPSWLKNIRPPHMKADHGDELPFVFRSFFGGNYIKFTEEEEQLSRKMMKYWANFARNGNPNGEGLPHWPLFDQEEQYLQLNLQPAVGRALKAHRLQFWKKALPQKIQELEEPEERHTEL
# [2] = system: CES1-depleted THP1 monocyte lysates; test: PG-G and 2AG hydrolysis by CES1-immunodepleted THP1 monocyte lysates; type: biochemical, human; conditions: 25 μM PG-G or 10 μM 2AG, 30 min; versus preimmune IgG control
# How it was run: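 THP1 monocyte lysate was solubilised in 50 mM Tris-HCl (pH 7.4) with 0.5% w/v Brij (1 h, 4°C). It was then incubated overnight with anti-CES1 or preimmune IgG plus protein A-agarose, and depletion was checked by western blot. Substrate (25 μM PG-G or 10 μM 2AG) in the same buffer was preheated 5 min at 37°C, then started with 10-30 μg supernatant lysate; 2AG ran 30 min. Reactions were run in duplicate or triplicate across ≥2 IP experiments, compared by Student's t-test.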
# [3] = system: lipid glyceryl ester hydrolase activities of THP1 monocyte lysates
# [4] = target: T3, native CES1 in THP1 lysates (Homo sapiens, UniProt P23141); test: Activity-based protein profiling with FP-biotin in THP1 lysate: CES1; type: biochemical
# T3 sequence (P23141 18-567): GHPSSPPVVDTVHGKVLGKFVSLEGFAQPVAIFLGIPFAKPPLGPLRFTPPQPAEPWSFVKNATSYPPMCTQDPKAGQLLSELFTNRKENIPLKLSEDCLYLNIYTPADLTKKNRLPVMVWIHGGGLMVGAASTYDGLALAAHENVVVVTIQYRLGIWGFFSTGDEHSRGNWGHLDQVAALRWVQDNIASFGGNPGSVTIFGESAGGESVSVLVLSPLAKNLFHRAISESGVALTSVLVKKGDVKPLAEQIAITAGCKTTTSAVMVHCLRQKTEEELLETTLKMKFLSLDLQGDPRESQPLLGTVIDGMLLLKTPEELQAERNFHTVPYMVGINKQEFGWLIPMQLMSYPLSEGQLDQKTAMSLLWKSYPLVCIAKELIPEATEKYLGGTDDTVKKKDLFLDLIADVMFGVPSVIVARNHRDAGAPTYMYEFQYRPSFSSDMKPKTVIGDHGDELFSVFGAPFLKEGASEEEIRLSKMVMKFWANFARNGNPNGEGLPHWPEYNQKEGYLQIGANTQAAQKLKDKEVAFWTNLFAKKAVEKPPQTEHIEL
# How it was run: (§1)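 THP1 monocyte lysate (1 mg/ml protein in 50 mM Tris-HCl, pH 7.4) was labelled with 2 μM FP-biotin for 1 h at room temperature. Irreversible inhibitors were preincubated for 30 min (37°C) before the probe. For the reversible inhibitor, lysate received inhibitor, then 0.2 μM FP-biotin for 7.5 min, short of full labelling. Reactions were stopped in reducing SDS loading buffer (95°C, 5 min), run on SDS-PAGE and blotted with avidin-HRP.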
# recombinant human MAGL [5] = target: T4, recombinant human MAGL (Homo sapiens, UniProt Q99685); test: Off-target test: 2AG hydrolysis by recombinant human MAGL with S-3030; type: biochemical; conditions: S-3030 50 μM, 2AG 25 μM, 10 min pre-incubation
# T4 sequence (Q99685 1-303): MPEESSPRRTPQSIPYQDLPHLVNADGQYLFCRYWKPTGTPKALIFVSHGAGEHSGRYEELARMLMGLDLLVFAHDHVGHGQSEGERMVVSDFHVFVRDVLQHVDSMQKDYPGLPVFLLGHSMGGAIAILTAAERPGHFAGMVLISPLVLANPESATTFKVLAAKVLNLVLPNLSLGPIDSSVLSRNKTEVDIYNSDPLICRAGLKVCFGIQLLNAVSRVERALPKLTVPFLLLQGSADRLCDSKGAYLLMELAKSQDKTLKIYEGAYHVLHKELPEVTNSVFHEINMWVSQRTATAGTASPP
# [6] = system: 31-32kDa enzyme in THP1 lysates; test: Activity-based protein profiling with FP-biotin in THP1 lysate: 31-32kDa enzyme; type: biochemical, human; conditions: S-3030 0-100 μM, FP-biotin 0.2 μM, 7.5 min
# How it was run: as §1
# recombinant human MAGL [7] = target: T4, recombinant human MAGL; type: biochemical; conditions: substrate 25 μM, 15 min, recombinant human enzymes
# How it was run: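 Purified recombinant human enzymes were compared; CES1 was expressed in baculovirus-infected Spodoptera frugiperda cells.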
# recombinant human CES1 [8] = target: T1, recombinant human CES1; test: Off-target test: 2AG hydrolysis by recombinant human CES1 with NAM; type: biochemical; conditions: NAM 50 μM, 2AG 25 μM, 10 min pre-incubation
# intact THP1 monocytes = type: cell-based, human; conditions: PO 1 μM, 30 min; substrate 25 μM, 60 min
# THP1 foam cells = test: Endogenous 2AG produced by cholesterol-loaded THP1 macrophages; type: cell-based, human; conditions: 24 h
# THP1 macrophages [9] = test: In situ formation of PG-Gs by LPS-primed THP1 macrophages given exogenous 2AG; type: cell-based, human; conditions: 1 μM PO 30 min prior to 10 μM 2AG; LPS-pretreated THP1 macrophages
# THP1 macrophages [10] = test: PG-G and 2AG levels in LPS-primed THP1 macrophages stimulated with ionomycin; type: cell-based, human; conditions: oxon 1 μM, ionomycin 5 μM
# [11] = maximal inhibition using 100 μM S-3030
molecule,measurement,setting,value
"CCCCC/C=C\C/C=C\C/C=C\C/C=C\CCCC(=O)OC(CO)CO [2AG, 2-arachidonoylglycerol]",kcat,recombinant human CES1 [1],59 min⁻¹
same,kcat,recombinant human CES2,43 min⁻¹
same,reduction of hydrolysis activity of CES1-depleted lysate,[2],64%
same,control THP1 lysate hydrolysis activity,"[3]; 25 μM substrate, no inhibitor",2.5 nmol product/min/mg protein
"O=C1C(=O)c2sccc2-c2ccsc21 [S-3030, thieno[3,2-e][1]benzothiophene-4,5-dione]",IC50,[4],~23 µM
same,inhibition of 2AG hydrolysis in THP1 monocyte lysate,[3]; [11],55% and 50%
same,inhibition of PGE2-G hydrolysis in THP1 monocyte lysate,[3]; [11],97% and > 95%
same,inhibition of PGF2α-G hydrolysis in THP1 monocyte lysate,[3]; [11],80%
same,inhibition of recombinant human MAGL activity,recombinant human MAGL [5],did not inhibit; also recorded: does not inhibit
same,inhibition of the 31-32kDa enzyme (FP-biotin band intensity),[6],not reduced
prostaglandin F2α glyceryl ester [PGF2α-G],Km,recombinant human CES1 [1],93 ± 43 µM
same,kcat,recombinant human CES1 [1],"29 ± 3.5^a,b min^−1"
same,hydrolysis rate by MAGL relative to CES1,recombinant human MAGL [7],4 fold
same,hydrolysis relative to PGE2-G using CES2 (judged by kcat/Km),recombinant human CES2,6.5 fold
same,hydrolysis by CES2 relative to CES1,recombinant human CES2; Table 1,three times faster
same,Km,recombinant human CES2,35 ± 4.1 µM
same,kcat,recombinant human CES2,49 ± 5.4^a min^−1
same,reduction of hydrolysis activity of CES1-depleted lysate,[2],50%
prostaglandin E2 glyceryl ester [PGE2-G],Km,recombinant human CES1 [1],250 ± 60 µM
same,kcat,recombinant human CES1 [1],90 ± 16^b min^−1
same,hydrolysis rate by MAGL relative to CES1,recombinant human MAGL [7],2 fold
same,Km,recombinant human CES2,705 ± 380 µM
same,kcat,recombinant human CES2,150 ± 81 min⁻¹
same,reduction of hydrolysis activity of CES1-depleted lysate,[2],80%
"CCCCC/C=C\C/C=C\C/C=C\C/C=C\CCCC(=O)N1C(=O)C=CC1=O [NAM, N-arachidonoyl maleimide]",inhibition of recombinant CES1 activity toward 2AG,recombinant human CES1 [8],inhibits
"CCOP(=O)(OCC)Oc1ccc([N+](=O)[O-])cc1 [PO, paraoxon]","inhibition of hydrolysis of exogenous 2AG, PGE2-G, or PGF2α-G by intact THP1 monocytes",intact THP1 monocytes,~ 50%
same,amount of 2AG in culture medium relative to control group,THP1 foam cells; oxon 1 μM,3.1 fold
same,amount of 2AG in culture medium relative to control group,THP1 foam cells; oxon 10 μM,3.5 fold
same,increase in PGE2-G levels,THP1 macrophages [9],2 fold
same,increase in PGF2α-G levels,THP1 macrophages [9],4 fold
same,"PGF2α-G, PGE2-G, and 2AG levels compared to vehicle-treated cells following ionomycin stimulation",THP1 macrophages [10],did not significantly elevate
same,inhibition of PGE2-G hydrolysis activity in THP1 cell lysate,[3]; oxon 1 μM,near complete inhibition
same,inhibition of hydrolysis of exogenous 2AG in THP1 lysate,"[3]; oxon 1 μM, 2AG 10 μM",35%
same,inhibition of 2AG hydrolysis activity in THP1 lysate,[3]; oxon 10 μM,did not further enhance inhibition
same,knock down of 2AG hydrolysis activity in THP1 monocyte lysate,[3]; oxon 500 μM,55%
